{"source": "paper PMC7528620", "about": "(Clinical cancer research : an official journal of the …, 2019)", "key": {"[1]": {"system": "coagulation factor VII (Factor VII)", "assay": "Olink multiplex proximity extension assay of patient plasma", "format": "in vivo, human", "conditions": "cycle 1 day 8", "in_short": "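Plasma from 80 patients dosed orally at 8, 12 or 16 mg QD was collected at baseline (cycle 1 day 1) and on treatment (cycle 1 day 8, cycle 2 day 1, cycle 4 day 1). About 1,012 proteins were profiled by multiplex proximity extension assay. Factor VII is expressed as fold-change versus baseline.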"}, "[2]": {"system": "advanced malignancies", "assay": "Objective response assessment, study INCB 57643-101", "format": "in vivo, human", "conditions": "for reduction in spleen size by manual palpation: one MF patient", "in_short": "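Open-label phase 1/2 study in adults (≥18 y) with relapsed/refractory advanced malignancies. Oral dosing was 8–16 mg QD, continuous, as monotherapy (escalation; expansion at 12 mg QD) or from 8 mg QD combined with standard-of-care agents, in 21- or 28-day cycles. Response was assessed with malignancy-specific criteria in patients with ≥1 dose, measurable/evaluable baseline disease and ≥1 post-baseline assessment.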"}, "[3]": {"system": "patients with advanced malignancies", "assay": "Safety and tolerability, phase 1/2 study INCB 57643-101", "format": "in vivo", "conditions": "for TRAEs (any): all treatment groups; for TRAE thrombocytopenia: incl. platelet counts decreased"}, "[4]": {"assay": "Plasma pharmacokinetics, study INCB 57643-101", "format": "in vivo, human", "conditions": "for half-life: human, plasma", "in_short": "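Plasma PK used noncompartmental analysis in patients given ≥1 dose with ≥1 PK sample, dosed orally at 8, 12 or 16 mg QD continuously. Steady-state oral clearance (CLss/F) and terminal half-life are reported as mean with SD.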"}, "[5]": {"assay": "Effect of a high-fat meal on PK of INCB057643", "format": "in vivo, human", "in_short": "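Steady-state plasma PK was compared within 12 patients, each dosed orally once daily in the fasted state and with a high-fat meal. Parameters (Tmax, Cmax, AUCtau) came from noncompartmental analysis. The fed/fasted ratio of geometric means is reported with its 90% CI.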"}, "[6]": {"conditions": "Part 2 TGA, 12 mg QD, 86 patients"}, "[7]": {"conditions": "Part 3, 8 mg QD in combination with SOC agents, 13 patients"}}, "data": [{"molecule": "CN1C(=O)C(C)(C)Oc2c(-c3cn(C)c(=O)c4[nH]ccc34)cc(S(C)(=O)=O)cc21", "note": "[INCB057643]", "values": [{"measurement": "Factor VII mean [SEM] fold decrease vs. baseline", "setting": "[1]; 8 mg", "result": "−0.32 [0.10]"}, {"measurement": "Factor VII mean [SEM] fold decrease vs. baseline", "setting": "[1]; 12 mg", "result": "−0.53 [0.14]"}, {"measurement": "Factor VII mean [SEM] fold decrease vs. baseline", "setting": "[1]; 16 mg", "result": "−0.53 [0.33]"}, {"measurement": "patients with objective responses", "setting": "[2]; 134 patients", "result": 6, "unit": "patients"}, {"measurement": "patients who maintained SD for ≥6 months", "setting": "[2]; all with solid tumors", "result": 6, "unit": "patients"}, {"measurement": "duration of complete response", "setting": "[2]; follicular lymphoma patient, 8 mg QD, ongoing at data cutoff", "result": "> 2", "unit": "years"}, {"measurement": "patients with SD as best response", "setting": "[2]; in vivo", "result": "Twenty-seven"}, {"measurement": "patients with progressive disease as best response", "setting": "[2]; in vivo", "result": "Forty-one"}, {"measurement": "discontinuation, primary reason disease progression", "setting": "[2]; n = 134", "result": "76 (57) n (%)"}, {"measurement": "reduction in spleen size by manual palpation", "setting": "[2]; 8 mg QD + ruxolitinib", "result": 77, "unit": "%"}, {"measurement": "reduction in spleen size by manual palpation", "setting": "[2]; 12 mg QD monotherapy", "result": 92.5, "unit": "%"}, {"measurement": "patients requiring dose interruptions and/or reductions due to AEs", "setting": "[3]; 16 mg QD cohort, cycles 1 and 2", "result": 50, "unit": "%"}, {"measurement": "patients with ≥1 any grade TRAE", "setting": "[3]; 134 enrolled patients", "result": 86, "unit": "%"}, {"measurement": "tolerability of the 16 mg QD dose", "setting": "[3]; Part 1 TGA", "result": "not tolerated"}, {"measurement": "DLTs", "setting": "[3]; Part 1 TGA, grade 3 increased INR, 16 mg QD cohort of 8 patients", "result": 1, "unit": "DLT"}, {"measurement": "TRAEs leading to dose interruptions", "setting": "[3]; Part 2 TGA, 12 mg QD", "result": 35, "unit": "%"}, {"measurement": "TRAEs leading to dose reductions", "setting": "[3]; Part 2 TGA, 12 mg QD", "result": 11, "unit": "%"}, {"measurement": "patients with a grade 3/4 TRAE", "setting": "[3]; [6]", "result": 36, "unit": "%"}, {"measurement": "patients with a serious TRAE", "setting": "[3]; [6]", "result": 13, "unit": "%"}, {"measurement": "patients with a grade 3/4 TRAE", "setting": "[3]; Part 2 TGB, 12 mg QD, 5 patients", "result": 40, "unit": "%"}, {"measurement": "patients requiring dose interruption", "setting": "[3]; Part 2 TGB, 12 mg QD, febrile neutropenia and thrombocytopenia", "result": 20, "unit": "%"}, {"measurement": "TRAEs leading to dose interruptions", "setting": "[3]; [7]", "result": 6, "unit": "patients"}, {"measurement": "TRAEs leading to dose reductions", "setting": "[3]; [7]", "result": 4, "unit": "patients"}, {"measurement": "incidence of TRAE anemia", "setting": "[3]; any grade", "result": 14, "unit": "%"}, {"measurement": "incidence of TRAE decreased appetite", "setting": "[3]; any grade", "result": 22, "unit": "%"}, {"measurement": "incidence of TRAE diarrhea", "setting": "[3]; any grade", "result": 16, "unit": "%"}, {"measurement": "incidence of TRAE dysgeusia", "setting": "[3]; any grade", "result": 16, "unit": "%"}, {"measurement": "incidence of TRAE fatigue", "setting": "[3]; any grade", "result": 30, "unit": "%"}, {"measurement": "incidence of TRAE hyperglycemia", "setting": "[3]; any grade", "result": 13, "unit": "%"}, {"measurement": "incidence of TRAE nausea", "setting": "[3]; any grade", "result": 30, "unit": "%"}, {"measurement": "incidence of TRAE thrombocytopenia", "setting": "[3]; any grade", "result": 32, "unit": "%"}, {"measurement": "incidence of TRAE vomiting", "setting": "[3]; any grade", "result": 16, "unit": "%"}, {"measurement": "patients with treatment-related INR increased events", "setting": "[3]; any grade", "result": "Seven"}, {"measurement": "TRAEs (any)", "setting": "[3]; any grade, n = 134", "result": "115 (86) n (%)"}, {"measurement": "TRAE anemia", "setting": "[3]; any grade, n = 134", "result": "19 (14) n (%)"}, {"measurement": "TRAE decreased appetite", "setting": "[3]; any grade, n = 134", "result": "30 (22) n (%)"}, {"measurement": "TRAE diarrhea", "setting": "[3]; any grade, n = 134", "result": "21 (16) n (%)"}, {"measurement": "TRAE dysgeusia", "setting": "[3]; any grade, n = 134", "result": "22 (16) n (%)"}, {"measurement": "TRAE fatigue", "setting": "[3]; any grade, n = 134", "result": "40 (30) n (%)"}, {"measurement": "TRAE hyperglycemia", "setting": "[3]; any grade, n = 134", "result": "18 (13) n (%)"}, {"measurement": "TRAE nausea", "setting": "[3]; any grade, n = 134", "result": "40 (30) n (%)"}, {"measurement": "TRAE vomiting", "setting": "[3]; any grade, n = 134", "result": "21 (16) n (%)"}, {"measurement": "TRAE thrombocytopenia", "setting": "[3]; any grade, n = 134", "result": "43 (32) n (%)"}, {"measurement": "MTD per protocol definition", "setting": "[3]; at 16 mg QD", "result": "not reached"}, {"measurement": "incidence of TRAE INR increased", "setting": "[3]; grade ≥3", "result": 2, "unit": "%"}, {"measurement": "incidence of TRAE anemia", "setting": "[3]; grade ≥3", "result": 10, "unit": "%"}, {"measurement": "incidence of TRAE dehydration", "setting": "[3]; grade ≥3", "result": 2, "unit": "%"}, {"measurement": "incidence of TRAE diarrhea", "setting": "[3]; grade ≥3", "result": 2, "unit": "%"}, {"measurement": "incidence of TRAE hyperglycemia", "setting": "[3]; grade ≥3", "result": 3, "unit": "%"}, {"measurement": "incidence of TRAE hyponatremia", "setting": "[3]; grade ≥3", "result": 2, "unit": "%"}, {"measurement": "incidence of TRAE nausea", "setting": "[3]; grade ≥3", "result": 2, "unit": "%"}, {"measurement": "incidence of TRAE syncope", "setting": "[3]; grade ≥3", "result": 2, "unit": "%"}, {"measurement": "incidence of TRAE vomiting", "setting": "[3]; grade ≥3", "result": 2, "unit": "%"}, {"measurement": "TRAEs (any)", "setting": "[3]; grade ≥3, n = 134", "result": "48 (36) n (%)"}, {"measurement": "TRAE anemia", "setting": "[3]; grade ≥3, n = 134", "result": "14 (10) n (%)"}, {"measurement": "TRAE decreased appetite", "setting": "[3]; grade ≥3, n = 134", "result": "0 (0) n (%)"}, {"measurement": "TRAE diarrhea", "setting": "[3]; grade ≥3, n = 134", "result": "2 (2) n (%)"}, {"measurement": "TRAE dysgeusia", "setting": "[3]; grade ≥3, n = 134", "result": "0 (0) n (%)"}, {"measurement": "TRAE fatigue", "setting": "[3]; grade ≥3, n = 134", "result": "1 (1) n (%)"}, {"measurement": "TRAE hyperglycemia", "setting": "[3]; grade ≥3, n = 134", "result": "4 (3) n (%)"}, {"measurement": "TRAE nausea", "setting": "[3]; grade ≥3, n = 134", "result": "2 (2) n (%)"}, {"measurement": "TRAE vomiting", "setting": "[3]; grade ≥3, n = 134", "result": "2 (2) n (%)"}, {"measurement": "TRAE thrombocytopenia", "setting": "[3]; grade ≥3, n = 134", "result": "24 (18) n (%)"}, {"measurement": "deaths deemed related to treatment", "setting": "[3]; human, in vivo", "result": 2, "unit": "deaths"}, {"measurement": "deaths during the study", "setting": "[3]; human, in vivo", "result": 17, "unit": "deaths"}, {"measurement": "discontinuation, primary reason adverse event", "setting": "[3]; n = 134", "result": "20 (15) n (%)"}, {"measurement": "discontinuation, primary reason death", "setting": "[3]; n = 134", "result": "9 (7) n (%)"}, {"measurement": "patients requiring dose reductions", "setting": "[3]; overall", "result": 11, "unit": "%"}, {"measurement": "patients who discontinued treatment due to TRAEs", "setting": "[3]; overall", "result": 11, "unit": "%"}, {"measurement": "half-life", "setting": "[4]; oral", "result": "~10", "unit": "h"}, {"measurement": "half-life", "setting": "[4]; po", "result": 11.1, "unit": "h"}, {"measurement": "oral clearance CLss/F, mean [SD]", "setting": "[4]; overall, oral dosing, patients", "result": "11.1 [4.97] L/h"}, {"measurement": "fed vs. fasted geometric mean ratio of Cmax", "setting": "[5]; 90% CI 0.78–1.01", "result": 0.89}, {"measurement": "fed vs. fasted geometric mean ratio of AUCtau", "setting": "[5]; 90% CI 0.99–1.29", "result": 1.13}, {"measurement": "increase of geometric mean AUCtau by high-fat meal", "setting": "[5]; fed vs fasted", "result": 13, "unit": "%"}, {"measurement": "lowering of geometric mean Cmax by high-fat meal", "setting": "[5]; fed vs fasted", "result": 11, "unit": "%"}]}]}
